Measurements reported in ChEMBL document CHEMBL2203249, “Optimization of a small tropomyosin-related kinase B (TrkB) agonist 7,8-dihydroxyflavone active in mouse models of depression” (J Med Chem, 2012).
Active and inactive are the calls of the source. The calls are words filed in the database; no cut-off is given here.

How the values were obtained:
Mus musculus [1] = experiment: Agonist activity at TrkB receptor in C57BL/J6 mouse brain assessed as TrkB phosphorylation at tyrosine 816 in hippocampus at 1 mg/kg, po after 4 hrs by immunoblotting analysis; type: functional, organism-based; set-up: dose 1 mg/kg
Outline: (§1)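 Male C57BL/6 mice, two months old, received a single 1 mg/kg oral dose, with saline controls. Brain or hippocampus was collected 4 h later (time-course samples at various times). Homogenates were ultracentrifuged and 40 μg supernatant was immunoblotted for p-TrkB, p-Akt and p-MAPK.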

[2] = target: BDNF/NT-3 growth factors receptor (Rattus norvegicus) (UniProt Q63604); experiment: Agonist activity at TrkB receptor in E17 rat embryo primary neurons assessed as TrkB phosphorylation at tyrosine 817 at 500 nM after 15 mins by immunoblotting analysis; type: functional
Outline: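 Primary cortical cultures from E17 rat embryos were exposed to 500 nM for 15 min. Lysates were immunoblotted for p-TrkB and p-Akt (20 μg per lane). Two replicate experiments.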

Mus musculus [3] = experiment: Agonist activity at TrkB receptor in C57BL/J6 mouse brain assessed as Akt phosphorylation at serine 473 in hippocampus at 1 mg/kg, po after 4 hrs by ELISA; type: functional, organism-based; set-up: dose 1 mg/kg
Outline: (§2)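 Male C57BL/6 mice, two months old, received a single 1 mg/kg oral dose, with saline controls. Brain was taken at set time points and lysed. Phospho-Akt S473 was measured by sandwich ELISA on 20 μg lysate: overnight capture at 4°C, detection antibody, HRP secondary and TMB, read at 450 minus 650 nm. Two replicate experiments, one-way ANOVA against control.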

HepG2 [4] = experiment: Cytotoxicity against human HepG2 cells assessed as cell death upto 100 uM after 24 hrs by LDH assay; type: cell-based; details: hepg2, 24 h
Outline: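 HepG2 cells were exposed to a range of concentrations up to 100 μM for 24 h, and cytotoxicity was measured by LDH release. n=3.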

HepG2 [5] = experiment: Genotoxicity in human HepG2 cells assessed as induction of DNA lesion at 100 uM after 24 hrs by comet assay; type: toxicity, cell-based; details: hepg2, 24 h
Outline: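 HepG2 cells were exposed to 100 μM for 24 h, with etoposide as positive control. Cells were embedded in agarose, lysed 2 h at 4°C at pH 10, unwound 40 min in alkali at pH >13 and electrophoresed at 25 V for 30 min at 4°C. After ethidium bromide staining, comet-tail nuclei were counted in >100 cells per field. Three independent experiments, one-way ANOVA.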

HepG2 [6] = experiment: Genotoxicity in human HepG2 cells assessed as micronuclei formation at 50 uM after 24 hrs by DAPI staining; type: toxicity, cell-based; details: hepg2, 24 h
Outline: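 HepG2 cells were exposed to 50 μM for 24 h, with benzo(a)pyrene as positive control. Cells were swollen in hypotonic KCl/NaCl for 10 min at 37°C, fixed in methanol/acetic acid 3:1 and stained with DAPI at 2 μg/ml. Three independent experiments, one-way ANOVA.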

Mus musculus [7] = experiment: Agonist activity at TrkB receptor in C57BL/J6 mouse brain assessed as TrkB phosphorylation at tyrosine 706 at 1 mg/kg, po by immunoblotting analysis; type: functional, organism-based; set-up: dose 1 mg/kg; outline: as §1
Mus musculus [8] = experiment: Agonist activity at TrkB receptor in C57BL/J6 mouse brain assessed as Akt phosphorylation at serine 473 at 1 mg/kg, po by immunoblotting analysis; type: functional, organism-based; set-up: dose 1 mg/kg; outline: as §1
Mus musculus [9] = experiment: Agonist activity at TrkB receptor in C57BL/J6 mouse brain assessed as TrkB phosphorylation at tyrosine 816 in cortex at 5 mg/kg, po administered qd for 21 days by immunoblotting analysis; type: functional, organism-based; set-up: dose 5 mg/kg
Mus musculus [10] = experiment: Antidepressant activity in C57BL/J6 mouse assessed as reduction of immobility at 5 mg/kg, po administered qd for 21 days recorded in last 4 mins by forced swim test; type: functional, organism-based; set-up: dose 5 mg/kg
Outline: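 Male C57BL/6J mice, 2–3 months old, were gavaged daily for 21 days with drug (5 or 2.5 mg/kg) or saline and adapted to the test room for 2 days. With no preswim, each mouse was placed for 6 min in a 16-cm cylinder of 24 °C water, 14 cm deep. Immobility in the last 4 min was scored blind and compared by unpaired t-test (n=6 or 8).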

Mus musculus [11] = experiment: Agonist activity at TrkB receptor in C57BL/J6 mouse brain assessed as Akt phosphorylation at serine 473 at 1 mg/kg, po after 4 hrs by ELISA; type: functional, organism-based; set-up: dose 1 mg/kg; outline: as §2
Mus musculus [12] = experiment: Agonist activity at TrkB receptor in C57BL/J6 mouse brain assessed as Akt phosphorylation at serine 473 at 1 mg/kg, po after 1 hr by ELISA; type: functional, organism-based; set-up: dose 1 mg/kg; outline: as §2
Mus musculus [13] = experiment: Agonist activity at TrkA receptor in C57BL/J6 mouse brain assessed as TrkA phosphorylation at tyrosine 794 in cortex at 5 mg/kg, po administered qd for 21 days by immunoblotting analysis; type: functional, organism-based; set-up: dose 5 mg/kg
Mus musculus [14] = experiment: Agonist activity at TrkB receptor in C57BL/J6 mouse brain assessed as Akt phosphorylation at serine 473 at 1 mg/kg, po after 8 hrs by ELISA; type: functional, organism-based; set-up: dose 1 mg/kg; outline: as §2
Mus musculus [15] = experiment: Volume of distribution at steady state in mouse at 1 mg/kg, iv by HPLC analysis; type: ADME, organism-based; set-up: dose 1 mg/kg, route intravenous; details: in vivo
Outline: (§3)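 Mice (20–30 g, 6–8 weeks old) were dosed i.v. or orally. Blood was drawn into lithium-heparin tubes at 3, 10, 30, 60, 120, 240, 360 and 480 min, with 3 mice per time point. Plasma was separated at 2500 × g for 15 min at 4°C within 1 h and stored at −20°C. Samples were analysed by HPLC, and AUC was calculated by the linear/log trapezoidal method.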

Mus musculus [16] = experiment: Agonist activity at TrkB receptor in C57BL/J6 mouse brain assessed as Akt phosphorylation at serine 473 in hippocampus at 1 mg/kg, po after 4 hrs by immunoblotting analysis; type: functional, organism-based; set-up: dose 1 mg/kg; outline: as §1
Mus musculus [17] = experiment: AUC last in mouse at 1 mg/kg, iv by HPLC analysis; type: ADME, organism-based, Plasma; set-up: time 0 - last, dose 1 mg/kg, route intravenous; details: in vivo
Outline: (§4)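 Mice of 20–30 g, 6–8 weeks old, dosed i.v. or orally. Blood was drawn at 3, 10, 30, 60, 120, 240, 360 and 480 min into lithium-heparin tubes, spun at 2500 × g for 15 min at 4°C within 1 h and stored at −20°C. Plasma was analysed by HPLC, 3 mice per time point. AUC was calculated by the linear/log trapezoidal method.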

Mus musculus [18] = experiment: Volume of distribution in mouse at 1 mg/kg, iv by HPLC analysis; type: ADME, organism-based; set-up: dose 1 mg/kg, route intravenous; details: in vivo; outline: as §3
Mus musculus [19] = experiment: Agonist activity at TrkB receptor in C57BL/J6 mouse brain assessed as MAPK phosphorylation in hippocampus at 1 mg/kg, po after 4 hrs by immunoblotting analysis; type: functional, organism-based; set-up: dose 1 mg/kg; outline: as §1
Mus musculus [20] = experiment: Elimination half life in mouse at 1 mg/kg, iv by HPLC analysis; type: ADME, organism-based; set-up: dose 1 mg/kg, route intravenous; details: in vivo; outline: as §4
Mus musculus [21] = experiment: AUC (infinity) in mouse at 1 mg/kg, iv by HPLC analysis; type: ADME, organism-based, Plasma; set-up: time infinity, dose 1 mg/kg, route intravenous; details: in vivo; outline: as §4
Mus musculus [22] = experiment: Agonist activity at TrkB receptor in C57BL/J6 mouse brain assessed as Akt phosphorylation at serine 473 at 1 mg/kg, po after 8 hrs by ELISA relative to control; type: functional; outline: as §2
Mus musculus [23] = experiment: Antidepressant activity in C57BL/J6 mouse assessed as increase in locomotion at 5 mg/kg, po qd for 21 days tested on day 22 by locomotor activity assay; type: functional, organism-based; set-up: dose 5 mg/kg
Outline: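 Male C57BL/6J mice were gavaged with 5 mg/kg/day or saline vehicle for 21 days. On day 22, ambulation (consecutive photobeam breaks) was recorded in automated chambers for 2 h in 30-min intervals. n=6, two-way ANOVA.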

Sequence of BDNF/NT-3 growth factors receptor (Rattus norvegicus) (Q63604 whole entry): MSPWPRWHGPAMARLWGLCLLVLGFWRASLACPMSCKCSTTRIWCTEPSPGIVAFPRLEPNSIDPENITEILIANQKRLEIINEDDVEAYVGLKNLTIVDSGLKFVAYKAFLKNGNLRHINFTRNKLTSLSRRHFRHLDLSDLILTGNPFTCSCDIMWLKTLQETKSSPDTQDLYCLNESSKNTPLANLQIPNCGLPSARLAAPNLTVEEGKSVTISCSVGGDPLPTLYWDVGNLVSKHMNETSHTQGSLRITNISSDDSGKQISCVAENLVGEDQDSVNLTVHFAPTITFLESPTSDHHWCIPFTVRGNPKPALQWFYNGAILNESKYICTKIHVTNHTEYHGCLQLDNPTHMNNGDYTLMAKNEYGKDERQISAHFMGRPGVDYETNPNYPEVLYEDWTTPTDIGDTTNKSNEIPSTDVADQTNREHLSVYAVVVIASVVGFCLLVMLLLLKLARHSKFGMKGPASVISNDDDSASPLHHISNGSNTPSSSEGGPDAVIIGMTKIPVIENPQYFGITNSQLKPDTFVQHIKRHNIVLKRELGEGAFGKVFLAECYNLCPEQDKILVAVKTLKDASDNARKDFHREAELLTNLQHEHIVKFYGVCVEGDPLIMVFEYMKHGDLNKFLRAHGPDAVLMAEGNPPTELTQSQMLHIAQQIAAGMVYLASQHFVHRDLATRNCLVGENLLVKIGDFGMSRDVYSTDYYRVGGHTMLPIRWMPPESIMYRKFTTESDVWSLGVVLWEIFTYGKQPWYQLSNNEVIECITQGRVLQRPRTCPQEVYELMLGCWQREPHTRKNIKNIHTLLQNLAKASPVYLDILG

Activity [2]	Compound	Activity (Mus musculus [1])	Activity (Mus musculus [3])	further results
Active	O=c1cc(-c2cncnc2)oc2c(O)c(O)ccc12	Active	Active	
inactive	O=c1cc(-c2ccccc2)[nH]c2c(O)c(O)ccc12	Active	Active	
Active	CN(C)c1ccc(-c2cc(=O)c3c(F)cc(O)c(O)c3o2)cc1	Active	Active	
Active	O=c1c(F)c(-c2ccccc2)oc2c(O)c(O)ccc12	Active	Active	
inactive	O=c1cc(-c2ccc(F)cc2)[nH]c2c(O)c(O)ccc12	Active	Active	
Active	O=c1c(F)c(-c2cccc(O)c2)oc2c(O)c(O)ccc12	Active	Active	Activity (Mus musculus [7]): inactive; Activity (Mus musculus [8]): inactive; Activity (Mus musculus [9]): Active; Activity (Mus musculus [10]): Active; Activity (Mus musculus [11]): inactive; Activity (Mus musculus [12]): Active; Activity (Mus musculus [13]): inactive; Activity (Mus musculus [14]): inactive
Active	O=c1cc(-c2ccccc2)oc2c(O)c(O)cc(F)c12	Active	Active	
Active	CN(C)c1ccc(-c2cc(=O)c3ccc4nc[nH]c4c3o2)cc1	Active	Active	Activity (Mus musculus [7]; TDE = time-dependent effect): tde; Activity (Mus musculus [16]): Active; Activity (Mus musculus [8]; TDE = time-dependent effect): tde; Activity (Mus musculus [22]): 250%; Activity (HepG2 [4]): Non-toxic; Activity (Mus musculus [9]): Active; Activity (Mus musculus [23]): Active; Activity (HepG2 [5]): Toxic; Activity (Mus musculus [10]): Active; Activity (Mus musculus [19]): Active; Activity (HepG2 [6]): Non-toxic; Activity (Mus musculus [13]): inactive

Continued, compound first:

Compound	Activity [2]	Activity (Mus musculus [1])	Activity (Mus musculus [3])	further results
O=c1cc(-c2ccc(F)cc2)oc2c(O)c(O)ccc12	inactive			
O=c1cc(-c2ccc(N3CCCC3)cc2)oc2c1ccc1nc[nH]c12				Activity (HepG2 [4]): Non-toxic; Activity (HepG2 [5]): Non-toxic; Activity (HepG2 [6]): Non-toxic
CN(C)c1cccc(-c2cc(=O)c3ccc(O)c(O)c3o2)c1	Active	Active	Active	
Br.CN(C)c1ccc(-c2cc(=O)c3ccc(O)c(O)c3o2)cc1	Active	Active	Active	Vdss (Mus musculus [15]): 0.803 L/kg; Activity (Mus musculus [16]): Active; AUClast (Mus musculus [17]): 5930 ng·min/mL; Vz (Mus musculus [18]): 2.117 L/kg; Activity (Mus musculus [19]): Active; beta t1/2 (Mus musculus [20]): 9 min; AUC (Mus musculus [21]): 5943 ng·min/mL
c1ccc2c(c1)cc1ccc3cccc4ccc2c1c34				Activity (HepG2 [6]): Toxic
